Screening results (PubChem)
An excerpt weighted towards active compounds, which were near 1.1% of everything screened.
DAGLB inhibitor: DAGLB lipase inhibitors, primary screen, biochemical, fluorescence, HTS; 340,000 tested, 0.059% active; Diacylglycerol lipase-beta (Homo sapiens), Q8NCG7; HEK293T DAGLB membrane lysate, EnzChek fluorogenic substrate; AID 504411, 2011; inhibition, % at 5.17 µM; in the data active = inhibition above about 34%;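 also: 0% = enzyme with vehicle and 100% = wells lacking enzyme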
Target sequence (Q8NCG7 whole entry, looked up): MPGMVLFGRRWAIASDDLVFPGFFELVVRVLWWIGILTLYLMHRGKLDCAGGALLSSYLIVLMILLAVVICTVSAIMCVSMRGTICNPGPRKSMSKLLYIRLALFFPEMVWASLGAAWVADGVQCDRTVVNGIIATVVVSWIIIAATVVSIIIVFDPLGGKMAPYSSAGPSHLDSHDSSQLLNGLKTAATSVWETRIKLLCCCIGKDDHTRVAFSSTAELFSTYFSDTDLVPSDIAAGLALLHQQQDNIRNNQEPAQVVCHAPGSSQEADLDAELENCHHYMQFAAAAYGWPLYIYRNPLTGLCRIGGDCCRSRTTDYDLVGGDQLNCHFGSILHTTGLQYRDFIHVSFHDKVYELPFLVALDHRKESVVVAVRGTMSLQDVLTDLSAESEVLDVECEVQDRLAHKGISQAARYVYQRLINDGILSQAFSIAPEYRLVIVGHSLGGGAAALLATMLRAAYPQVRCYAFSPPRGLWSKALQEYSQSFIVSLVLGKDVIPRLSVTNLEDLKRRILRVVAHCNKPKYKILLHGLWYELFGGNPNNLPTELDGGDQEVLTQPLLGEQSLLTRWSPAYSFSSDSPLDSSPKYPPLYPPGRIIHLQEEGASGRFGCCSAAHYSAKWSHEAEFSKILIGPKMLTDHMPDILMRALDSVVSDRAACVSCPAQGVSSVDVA
Vif inh: HIV Vif self-association inhibitors, primary screen, imaging, HEK293T, single point; inhibition, % at 7.49 µM; 340,000 tested, 0.35% active; HEK293T cells, Vif self-association by quenched fluorescence, 24 h; in the data active = inhibition above about 50%, passing the limit was not always enough
MT1-MMP act inh: blockers of MT1-MMP proenzyme processing, primary screen, HT1080 RFP-PRO-GFP cells, GFP/RFP fluorescence. Matrix metalloproteinase-14 (Homo sapiens), P50281. GFP/RFP ratio fluorescence, overnight; percent of plate control window, DMSO zero. GFP/RFP ratio change, % at 20 µM. 360,000 tested, 0.061% active. AID 651647, 2012;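 active = GFP/RFP ratio change of at least 30% with cell ATP level not reduced by more than half and red fluorescence within 50% of control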
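Material: RFP-PRO-GFP reporter HT1080 cells. Dosing: single-point 20 µM compound, 1% DMSO. Controls: DMSO and RFP-L50D-GFP cell wells. Timing: cells overnight before dosing, compound overnight, 37 °C, 5% CO2. Measure: GFP/RFP fluorescence ratio.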
HCV core dimer: inhibitors of HCV core protein dimerization, primary screen, biochemical, TR-FRET, high-throughput; TR-FRET GST/Flag-core106 dimerization, 1536-well; inhibition, % at 5 µM; 300,000 tested, 0.33% active;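 active = inhibition above the mean of all tested compounds plus 3 SD, set per screening campaign, cut at about 45% in these data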
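System: GST-tagged and Flag-tagged HCV core protein residues 1-106 / Input: core106 proteins, GST 13.5 nM and Flag 17 nM / Buffer or medium: KF-containing HEPES buffer, pH 7.45, DTT, CHAPS, BSA / Probe or stimulus: Eu-anti-GST and XL665-anti-Flag labelled anti-tag antibodies / Schedule: 4 h, 22.5 °C incubation / Technique: TR-FRET 671 and 617 nm emission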
NR2E3 ag-1: inhibitors of NR2E3-RetCOR corepressor binding, primary screen, NR2E3 agonist project, biochemical, TR-FRET, GST-NR2E3, biotin-RetCOR. AID 2300, 2010. 320,000 tested, 0.12% active. inhibition of corepressor binding, % at 4.78 µM. 1536-well;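 active = percent inhibition above the cutoff of mean plus 3 SD of all tested compounds, set per screening campaign, cut at about 20% in these data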;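 also: 0% = DMSO wells and 100% = biotin wells as full block of FRET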
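Material: NR2E3–RetCOR corepressor complex | Quantity: 1.35 nM GST-tagged NR2E3 final | Schedule: 5 h at 4 °C | Replication: Singlicate compound wells | Reagent: RetCOR corepressor, biotinylated, 7 nM | Controls: Biotin wells as high control, 0.6% DMSO wells as low control | Signal: TR-FRET, Eu(K)-anti-GST donor, streptavidin-D2 acceptor, ex 340, em 617/671 nm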
NR2E3 ag-2: NR2E3 agonists in two-hybrid cells, primary screen, cell-based, luminescence, CHO-S, Gal4-NCOR/VP16-NR2E3. luciferase. inhibition of corepressor binding, % at 3.98 µM. 360,000 tested, 0.35% active;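 active = inhibition above the mean of all tested compounds plus 3 SD, cut at about 70% in these data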;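 also: 0% = DMSO with NR2E3 transfected cells and 100% = cells lacking NR2E3 construct; higher means lower luciferase signal from less NR2E3 corepressor binding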
DAGLB confirm: DAGLB lipase inhibitors, retest, confirmation, biochemical, fluorescence, HEK293T membranes; 190 tested, 73% active; shares compounds with DAGLB inhibitor; inhibition, % at 5.17 µM; AID 504445, 2011; HEK293T DAGLB membrane lysate, EnzChek fluorogenic substrate;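 active = mean inhibition over triplicate wells above a set limit taken from the primary lipase screen, cut at about 34% in these data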;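 also: 0% = DAGLB with DMSO and 100% = wells lacking DAGLB enzyme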
Numbers without * were called inactive; . = not tested or not shown.

SMILES	DAGLB inhibitor	Vif inh	MT1-MMP act inh	HCV core dimer	NR2E3 ag-1	NR2E3 ag-2	DAGLB confirm
COc1cc(C=NNc2ccc(S(=O)(=O)Nc3ccccc3C(=O)O)cc2[N+](=O)[O-])ccc1O	39.0*	2.2	24.2	.	.	-10.0	49.6*
Cc1cccc(C(=O)Nc2cc(Cl)ccc2-n2cncn2)c1[N+](=O)[O-]	0.0	8.5	0.9	0.2	5.3	-22.7	.
Cc1ccccc1NC1=C(Cl)C(=O)OC1OC(=O)c1ccco1 (stereo unspecified)	35.9*	1.1	1.6	-3.9	1.8	-0.1	30.8
Cn1c(O)c(C2=c3ccccc3=NC2=O)[nH]c1=S	5.9	2.3	11.6	-0.9	-2.8	-12.8	.
CC(=O)Nc1ccc(S(=O)(=O)Nc2ccc3nc(C)sc3c2)cc1	-1.0	-10.6	-4.3	.	.	43.1	.
O=C(NCCCO)c1ccc2nc(-c3ccco3)c(-c3ccco3)nc2c1	2.3	-12.4	-1.6	.	.	19.3	.
O=[N+]([O-])c1cc(Cl)cc(/C=N/NC(=S)Nc2ccc(S(=O)(=O)N3CCOCC3)cc2)c1O	60.8*	.	-8.6	12.1	2.7	5.3	72.8*
CC(=O)Nc1ccc(C=NNc2ccc(S(=O)(=O)Nc3ccccc3C(=O)O)cc2[N+](=O)[O-])cc1	37.4*	2.6	13.1	.	.	-22.9	56.3*
CN(C)c1ccc(N=Nc2ccccc2C(=O)OCC(=O)NCC2CCCCC2)cc1	39.3*	5.0	21.8	9.2	0.8	-29.2	43.2*
O=S(=O)(/N=C(/Nc1ccc(F)cc1F)c1ccccc1)c1ccccc1	-1.2	-0.9	4.5	1.8	-0.8	-12.7	.
C=CCn1c(O)c(C2=c3ccccc3=NC2=O)sc1=Nc1ccc(O)cc1	36.5*	1.5	16.6	1.9	-1.7	-12.3	33.9
O=C(CNc1ccccc1)N/N=C/c1cc([N+](=O)[O-])ccc1N1CCCC1	4.0	-1.3	0.1	1.9	1.5	15.3	.
O=C(O)c1cccc(N/N=C(\N=Nc2ccccc2)c2ccccc2)c1	20.6	5.1	9.3	2.5	-0.9	45.8	.
CCc1ccc(NC(=S)Nc2ccc(S(=O)(=O)Nc3ncccn3)cc2)cc1	53.7*	-2.3	1.6	2.6	-3.9	-41.0	-1.3
CCCCCCCCCCC[C@@H](C[C@@H]1OC(=O)[C@H]1CCCCCC)OC(=O)[C@H](CC(C)C)NC=O	48.9*	24.1	-8.8	2.8	2.0	7.7	85.7*
Cc1ccc(C2=C(O)C(=O)C(c3ccc(C)cc3)=C(O)C2=O)cc1	59.6*	-6.3	-2.6	.	.	-68.1	25.1
CC1(c2nnnn2-c2ccc3c(c2)OCCO3)CCC(=O)N1CC1CCCCC1 (stereo unspecified)	.	.	1.3	.	.	-21.3	.
CCn1c(SCC(=O)Nc2ccc(F)cc2)nnc1C1CC1	-1.2	-5.4	2.1	-2.3	3.2	5.9	.
CC(=O)Nc1ccc(NC2=C/C(=N/S(=O)(=O)c3cccs3)c3ccccc3C2=O)cc1	.	1.6	-15.2	3.6	3.2	17.0	.
CC(C)C(=O)NC(c1cccs1)c1cc([N+](=O)[O-])c2cccnc2c1O (stereo unspecified)	36.2*	-3.3	15.5	-2.0	-2.2	6.2	20.5
Cc1cc(C)c(Nc2cc(S(=O)(=O)O)c(N)c3c2C(=O)c2ccccc2C3=O)c(C)c1	80.2*	1.6	22.6	-13.1	-21.9	23.3	85.9*
Cc1cc(C(=O)CC#N)c(C)n1-c1ccc(OC(F)F)cc1	-1.5	-4.1	-6.4	7.9	0.3	9.5	.
CCN1CCC[C@H]1CNCCCn1cnc2c(SC)ncnc21	-1.9	-19.8	1.7	.	.	-19.8	.
C#Cc1ccc(NC(=O)C2(C)CCN2C(=O)c2cc(C)n(C)n2)cc1 (stereo unspecified)	.	0.1	2.2	.	.	-22.8	.
CCOc1cc(/C=C2\N=C(SCC)SC2=O)cc([N+](=O)[O-])c1OC(C)=O	50.1*	20.3	-1.9	1.0	-0.4	-30.4	36.9*
SMILES	DAGLB inhibitor	Vif inh	MT1-MMP act inh	HCV core dimer	NR2E3 ag-1	NR2E3 ag-2	DAGLB confirm
O=C(O)c1ccccc1NS(=O)(=O)c1ccc(NNC(=S)Nc2ccc(OC(F)F)cc2)c([N+](=O)[O-])c1	52.0*	.	8.4	.	.	-21.1	66.8*
O=C(O)c1ccccc1NS(=O)(=O)c1ccc(N/N=C/c2cccc(O)c2O)c([N+](=O)[O-])c1	42.2*	-1.3	18.8	.	.	-35.3	53.2*
CCN(CC)CCOC(=O)/C=C/c1ccccc1	2.6	1.2	2.8	-6.6	0.9	0.9	.
COc1cccc(C(=O)NNc2c3ccccc3nc3ccccc23)c1	44.9*	-11.1	21.6	-31.9	-5.2	2.7	43.7*
NC(=O)c1ccc(N2CCN(c3ccccc3O)CC2)c([N+](=O)[O-])c1	1.7	-5.1	-2.7	-0.7	-5.1	16.0	.
Cc1ccc(CNC(=O)COc2ccc(C)nc2[N+](=O)[O-])cc1	0.8	7.3	1.7	-2.7	-1.1	-9.2	.
CCCOc1ccc(C(=O)NNC(=S)NC(=O)c2cc(-c3ccc(Cl)cc3)nc3ccccc23)cc1	38.7*	31.7	-6.1	22.2	1.0	-32.3	90.1*
O=C(OCC(=O)N1CCCc2ccccc21)c1cc(Br)ccc1O	-3.5	5.3	0.6	1.9	1.5	14.3	.
